Data: ChEMBL document CHEMBL4152367, “Discovery of a Potent Thiazolidine Free Fatty Acid Receptor 2 Agonist with Favorable Pharmacokinetic Properties” (J Med Chem, 2018)
The source made the active and inactive calls. The rule behind the calls is not given here.

Experiments:
[1] = molecular target: T1, Free fatty acid receptor 4 (Homo sapiens) (UniProt Q5NUL3); assay: Antagonist activity at human FFA4 receptor expressed in HEK293 cells assessed as inhibition of GW9508-induced of calcium flux at 10 uM by fluorimetry; type: functional, cell-based
T1 sequence (whole entry): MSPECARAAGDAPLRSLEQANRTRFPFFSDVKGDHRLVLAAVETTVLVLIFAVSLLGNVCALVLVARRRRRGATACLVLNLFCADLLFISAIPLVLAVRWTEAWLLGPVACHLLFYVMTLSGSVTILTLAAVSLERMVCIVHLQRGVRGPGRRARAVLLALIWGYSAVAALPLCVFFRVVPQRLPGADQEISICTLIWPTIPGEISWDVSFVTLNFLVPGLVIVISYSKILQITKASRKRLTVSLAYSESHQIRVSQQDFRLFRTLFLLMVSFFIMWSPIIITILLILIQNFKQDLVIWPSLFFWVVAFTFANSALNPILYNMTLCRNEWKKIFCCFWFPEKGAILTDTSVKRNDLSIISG

[2] = Tmax in Balb/c mouse at 10 mg/kg, po by HPLC-MS/MS analysis; type: ADME, organism-based; conditions: in vivo
Summary of the method: (§1)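 Balb/c mice dosed at 5 mg/kg iv or 10 mg/kg po. Plasma concentrations over time used to derive t1/2, AUC0–∞, Vd and total clearance (iv), and tmax, Cmax, AUC0–∞ and oral bioavailability (po).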

[3] = Chemical stability of the compound in FaSSGF after 2 hrs; type: ADME, physicochemical; conditions: read-out: Stability
Summary of the method: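 Simulated-fluid stability: 50 µM compound in FaSSIF or FaSSGF (from 10 mM DMSO stock), shaken at 37 °C for 0 and 120 min. Quenched with acetonitrile containing 0.5% HCOOH, centrifuged, supernatant by HPLC. Stability from peak area relative to the 0 min sample; duplicates, mean reported.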

[4] = molecular target: T2, Oxysterols receptor LXR-alpha (Homo sapiens) (UniProt Q13133); assay: Antagonist activity at human LXRalpha expressed in Escherichia coli assessed as inhibition of T0901317-induced calcium flux at 10 uM by fluorimetry
T2 sequence (whole entry): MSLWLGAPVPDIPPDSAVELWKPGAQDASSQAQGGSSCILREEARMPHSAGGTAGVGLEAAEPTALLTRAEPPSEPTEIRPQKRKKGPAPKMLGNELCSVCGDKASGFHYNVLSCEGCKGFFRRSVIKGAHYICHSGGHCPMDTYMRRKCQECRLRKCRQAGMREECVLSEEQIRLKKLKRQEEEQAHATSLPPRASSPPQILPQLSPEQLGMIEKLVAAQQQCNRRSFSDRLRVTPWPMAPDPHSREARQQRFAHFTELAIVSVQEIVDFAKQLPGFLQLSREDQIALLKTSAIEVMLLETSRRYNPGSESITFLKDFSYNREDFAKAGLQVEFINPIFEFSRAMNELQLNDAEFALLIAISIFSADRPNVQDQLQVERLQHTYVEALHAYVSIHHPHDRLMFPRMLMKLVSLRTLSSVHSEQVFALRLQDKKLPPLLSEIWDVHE

[5] = Oral bioavailability in Balb/c mouse at 10 mg/kg by HPLC-MS/MS analysis; type: ADME, organism-based; conditions: in vivo; summary of the method: as §1
[6] = molecular target: T3, Free fatty acid receptor 3 (Homo sapiens) (UniProt O14843); assay: Agonist activity at FFA3R (unknown origin) up to 100 uM; type: functional
T3 sequence (whole entry): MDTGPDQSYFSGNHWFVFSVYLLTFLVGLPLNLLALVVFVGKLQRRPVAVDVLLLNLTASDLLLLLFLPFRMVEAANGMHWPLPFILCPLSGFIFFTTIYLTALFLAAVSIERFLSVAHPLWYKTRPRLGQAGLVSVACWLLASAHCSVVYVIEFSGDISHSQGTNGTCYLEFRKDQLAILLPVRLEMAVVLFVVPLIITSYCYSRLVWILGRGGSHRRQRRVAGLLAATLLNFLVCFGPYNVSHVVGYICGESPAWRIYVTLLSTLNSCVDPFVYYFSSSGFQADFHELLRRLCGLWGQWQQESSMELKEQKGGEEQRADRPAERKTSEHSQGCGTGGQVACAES

[7] = molecular target: T2, Oxysterols receptor LXR-alpha (Homo sapiens); assay: Agonist activity at human LXRalpha expressed in Escherichia coli assessed as induction of calcium flux at 10 uM by fluorimetry
[8] = Octanol/PBS buffer partition co-efficient, log D of the compound at pH 7.4 after 24 hrs by HPLC analysis; type: physicochemical
[9] = molecular target: T4, Peroxisome proliferator-activated receptor gamma (Homo sapiens) (UniProt P37231); assay: Agonist activity at human PPARgamma expressed in Escherichia coli assessed as induction of calcium flux at 10 uM by fluorimetry
T4 sequence (whole entry): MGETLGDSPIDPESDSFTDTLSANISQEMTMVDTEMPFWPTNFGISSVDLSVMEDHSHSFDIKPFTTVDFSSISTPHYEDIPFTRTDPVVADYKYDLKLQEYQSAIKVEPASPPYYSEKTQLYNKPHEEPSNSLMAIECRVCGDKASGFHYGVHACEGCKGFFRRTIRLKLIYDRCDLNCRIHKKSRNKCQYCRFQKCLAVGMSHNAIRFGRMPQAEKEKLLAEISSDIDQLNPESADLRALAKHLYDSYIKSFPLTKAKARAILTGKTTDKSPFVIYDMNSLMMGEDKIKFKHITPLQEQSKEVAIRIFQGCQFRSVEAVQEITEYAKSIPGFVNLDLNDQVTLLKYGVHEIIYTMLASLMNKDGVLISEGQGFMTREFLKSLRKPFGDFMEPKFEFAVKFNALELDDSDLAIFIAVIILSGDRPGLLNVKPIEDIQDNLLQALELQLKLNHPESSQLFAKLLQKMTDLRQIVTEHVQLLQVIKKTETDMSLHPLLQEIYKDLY

[10] = Chemical stability of the compound in PBS buffer at 37 degC after 3 weeks; type: physicochemical; conditions: read-out: Stability
Summary of the method: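 Chemical stability: 50 µM compound (diluted from 10 mM DMSO stock) in 10 mM phosphate buffer, pH 7.4, shaken at 37 °C; sampled at intervals over 3 weeks. Remaining compound by HPLC peak area relative to the 0 time point; duplicate runs, each injected twice.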

[11] = molecular target: Free fatty acid receptor 1 (Homo sapiens) (UniProt O14842); assay: Agonist activity at human FFA1R expressed in HEK293 cells assessed as induction of calcium flux at 10 uM by fluorimetry; type: functional, cell-based
Chain of Free fatty acid receptor 1 (Homo sapiens) (O14842 whole entry): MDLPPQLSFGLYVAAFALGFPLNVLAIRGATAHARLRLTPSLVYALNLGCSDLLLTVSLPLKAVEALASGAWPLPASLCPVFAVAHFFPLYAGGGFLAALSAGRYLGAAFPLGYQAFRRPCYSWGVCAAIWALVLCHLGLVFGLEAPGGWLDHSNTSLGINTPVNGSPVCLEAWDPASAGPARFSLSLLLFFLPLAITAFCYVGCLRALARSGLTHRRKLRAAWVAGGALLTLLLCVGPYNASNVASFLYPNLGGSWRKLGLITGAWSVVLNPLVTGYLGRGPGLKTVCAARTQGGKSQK

[12] = Clearance in Balb/c mouse primary hepatocytes per million cells after 2 hrs by LC-MS/MS analysis; type: ADME, cell-based, Hepatocyte; conditions: read-out: CLH
[13] = Half life in Balb/c mouse at 5 mg/kg, ip by HPLC-MS/MS analysis; type: ADME, organism-based; conditions: in vivo
[14] = AUC (0 to infinity) in Balb/c mouse at 5 mg/kg, ip by HPLC-MS/MS analysis; type: ADME, organism-based; set-up: dose 5 mg/kg, time infinity, route intraperitoneal; conditions: in vivo
[15] = AUC (0 to infinity) in Balb/c mouse at 10 mg/kg, po by HPLC-MS/MS analysis; type: ADME, organism-based; set-up: dose 10 mg/kg, route oral, time infinity; conditions: in vivo; summary of the method: as §1

inhibition [1]: inactive | Tmax [2]: 15 min | remaining at 2 h [3]: 100% | inhibition [4]: inactive | bioavailability [5]: 32% | Activity [6]: inactive | Activity [7]: inactive | logD at 24 h [8]: 0.94 | Activity [9]: inactive | remaining at […] [10]: 97.6% | Activity [11]: inactive | hepatocyte CLint [12]: < 8 µL/min/1e6 cells | half-life [13]: 82 min | AUC(0-inf) [14]: 1010 ng·h/mL | AUC(0-inf) [15]: 2600 ng·h/mL
Compound: Cc1noc(C)c1-c1ccc(C(=O)N2[C@@H](c3ccccc3Cl)SC[C@H]2C(=O)O)cc1
